Reference: ChEMBL document CHEMBL1134579, “Design and biological activity of (S)-4-(5-([1-(3-chlorobenzyl)-2-oxopyrrolidin-3-ylamino]methyl)imidazol-1-ylmethyl)benzonitrile, a 3-aminopyrrolidinone farnesyltransferase inhibitor with excellent cell potency” (J Med Chem, 2001)

Experiments:
[1] = target: Geranylgeranyl transferase type-1 subunit beta (Homo sapiens, UniProt P53609); assay: Inhibitory concentration of geranylgeranyl-protein transferase type I
[2] = target: Protein farnesyltransferase (Homo sapiens, UniProt P49354+P49356); assay: In vitro inhibition of farnesyl transferase using purified recombinant human enzyme; type: protein-complex assay
Summary of the method: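 Purified recombinant human FTase with [1-³H]FPP and a recombinant protein substrate carrying the K-Ras C-terminus (CVIM). Labeled farnesyl incorporation measured by acid precipitation of total protein and scintillation counting. Final methanol or DMSO 0.5 vol %. Mostly run at least twice; SD given for n≥3.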

[3] = target: Protein farnesyltransferase (Rattus norvegicus); assay: Concentration required to displace 50% of a potent radiolabeled FTI from farnesyl transferase in cultured H-ras-transformed Rat1 cells
[4] = target: Voltage-gated inwardly rectifying potassium channel KCNH2 (Homo sapiens, UniProt Q12809)
Sequence of Voltage-gated inwardly rectifying potassium channel KCNH2 (Q12809 whole entry): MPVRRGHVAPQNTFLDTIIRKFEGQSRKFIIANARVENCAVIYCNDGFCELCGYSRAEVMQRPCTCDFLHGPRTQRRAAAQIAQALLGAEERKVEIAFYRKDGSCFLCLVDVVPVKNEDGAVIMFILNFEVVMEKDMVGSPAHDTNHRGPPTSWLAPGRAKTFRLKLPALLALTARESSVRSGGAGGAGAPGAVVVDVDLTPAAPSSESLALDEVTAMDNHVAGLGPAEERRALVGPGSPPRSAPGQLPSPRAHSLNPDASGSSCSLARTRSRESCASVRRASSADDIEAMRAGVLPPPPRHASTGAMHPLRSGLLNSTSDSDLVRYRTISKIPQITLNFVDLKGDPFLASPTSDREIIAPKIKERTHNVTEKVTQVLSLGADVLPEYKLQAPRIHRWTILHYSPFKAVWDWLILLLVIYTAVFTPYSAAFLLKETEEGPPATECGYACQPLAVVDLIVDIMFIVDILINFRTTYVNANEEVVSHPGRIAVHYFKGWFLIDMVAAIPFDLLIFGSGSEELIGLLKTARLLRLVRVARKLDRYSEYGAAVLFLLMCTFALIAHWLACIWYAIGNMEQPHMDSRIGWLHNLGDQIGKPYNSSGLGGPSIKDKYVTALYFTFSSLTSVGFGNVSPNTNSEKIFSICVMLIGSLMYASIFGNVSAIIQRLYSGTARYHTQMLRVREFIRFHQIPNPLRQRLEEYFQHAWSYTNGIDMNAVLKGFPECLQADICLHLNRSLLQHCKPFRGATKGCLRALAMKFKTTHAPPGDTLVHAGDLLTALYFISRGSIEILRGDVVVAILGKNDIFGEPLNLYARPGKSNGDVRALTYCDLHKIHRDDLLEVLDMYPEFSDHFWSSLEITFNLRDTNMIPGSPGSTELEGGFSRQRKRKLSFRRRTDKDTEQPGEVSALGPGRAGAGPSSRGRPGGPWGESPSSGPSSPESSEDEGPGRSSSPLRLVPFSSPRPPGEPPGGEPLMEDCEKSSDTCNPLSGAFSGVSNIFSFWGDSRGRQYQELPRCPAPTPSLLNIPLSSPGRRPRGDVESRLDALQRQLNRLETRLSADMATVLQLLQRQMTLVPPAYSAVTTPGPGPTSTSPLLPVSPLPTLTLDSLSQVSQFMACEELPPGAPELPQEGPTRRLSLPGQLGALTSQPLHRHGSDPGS

Sequence of Geranylgeranyl transferase type-1 subunit beta (P53609 whole entry): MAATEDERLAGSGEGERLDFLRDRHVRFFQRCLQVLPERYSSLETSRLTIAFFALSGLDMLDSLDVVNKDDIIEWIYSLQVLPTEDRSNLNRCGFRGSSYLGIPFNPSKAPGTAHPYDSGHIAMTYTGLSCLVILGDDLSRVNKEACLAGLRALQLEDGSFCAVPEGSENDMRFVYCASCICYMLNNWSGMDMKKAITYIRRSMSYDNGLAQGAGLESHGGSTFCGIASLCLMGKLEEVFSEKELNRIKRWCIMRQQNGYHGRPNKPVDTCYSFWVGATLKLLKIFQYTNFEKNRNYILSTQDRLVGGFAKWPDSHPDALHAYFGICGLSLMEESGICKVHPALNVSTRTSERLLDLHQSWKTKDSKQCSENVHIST

SMILES | IC50 [1] | IC50 [2] | IC50 [3] | IC50 [4]
N#Cc1ccc(Cn2cncc2CCN[C@@H]2CCN(Cc3ccccc3)C2=O)cc1 | 11 µM | 250 nM |  | 
N#Cc1ccc(Cn2cncc2CCN[C@H]2CCN(c3ccccc3)C2=O)cc1 | 14 µM | 280 nM | 150 nM | 
N#Cc1ccc(Cn2cncc2CCN[C@@H]2CCN(CCc3ccccc3)C2=O)cc1 | 1.5 µM | 380 nM |  | 
N#Cc1ccc(Cn2cncc2CN[C@H]2CCN(Cc3cccc(Cl)c3)C2=O)cc1 | 3.4 µM |  |  | 
N#Cc1ccc(Cn2cncc2CN[C@H]2CCN(c3ccc(Cl)cc3)C2=O)cc1 | 11 µM | 21 nM | 30 nM | 
N#Cc1ccc(Cn2cncc2CN[C@H]2CCN(c3ccccn3)C2=O)cc1 | 36 µM | 370 nM |  | 
N#Cc1ccc(Cn2cncc2CN(CCCN)[C@H]2CCN(Cc3ccccc3)C2=O)cc1 | > 50 µM |  |  | 
N#Cc1ccc(Cn2cncc2CN(Cc2ccccc2)[C@H]2CCN(Cc3ccccc3)C2=O)cc1 | 20 µM | 67 nM |  | 
N#Cc1ccc(Cn2cncc2CN(CCCc2ccccc2)[C@H]2CCN(Cc3ccccc3)C2=O)cc1 | 12 µM |  |  | 
N#Cc1ccc(Cn2cncc2CN(CCCN)[C@H]2CCN(Cc3cccc(Cl)c3)C2=O)cc1 | > 50 µM | 7.5 nM | 150 nM | 0.48 µM
N#Cc1ccc(Cn2cncc2CN[C@H]2CCN(c3cccc4ncccc34)C2=O)cc1 | > 20 µM |  |  | 
N#Cc1ccc(Cn2cncc2CN(CCN2CCNCC2)[C@H]2CCN(Cc3cccc(Cl)c3)C2=O)cc1 | > 50 µM |  |  | 
N#Cc1ccc(Cn2cncc2CN[C@H]2CCN(Cc3ccccc3Cl)C2=O)cc1 | 11 µM | 5.2 nM | 2.7 nM | 
N#Cc1ccc(Cn2cncc2CN(CCCc2ccccc2)[C@H]2CCN(Cc3cccc(Cl)c3)C2=O)cc1 | 6.5 µM |  |  | 
CC(C)(C)OC(=O)NCCCN(Cc1cncn1Cc1ccc(C#N)cc1)[C@H]1CCN(Cc2cccc(Cl)c2)C1=O | 2.7 µM | 1.3 nM | 1.1 nM | 0.11 µM
N#Cc1ccc(Cn2cncc2CN[C@H]2CCN(Cc3ccc(Cl)cc3)C2=O)cc1 | 15 µM | 25 nM | 53 nM | 
N#Cc1ccc(Cn2cncc2CN(CCN2CCOCC2)[C@H]2CCN(Cc3cccc(Cl)c3)C2=O)cc1 | 12 µM |  |  | 
N#Cc1ccc(Cn2cncc2CCN[C@H]2CCN(Cc3ccccc3)C2=O)cc1 | 7.4 µM | 270 nM |  | 
N#Cc1ccc(Cn2cncc2CN[C@H]2CCN(c3ccncc3)C2=O)cc1 | > 20 µM | 43 nM | 200 nM | 
N#Cc1ccc(Cn2cncc2CN(CCCCc2ccccc2)[C@H]2CCN(Cc3ccccc3)C2=O)cc1 | 4.6 µM | 42 nM | 310 nM | 
CC(C)(C)OC(=O)NCCCN(Cc1cncn1Cc1ccc(C#N)cc1)[C@H]1CCN(Cc2ccccc2)C1=O | 3.6 µM |  |  | 
N#Cc1ccc(Cn2cncc2CN[C@H]2CCN(c3cccc(Cl)c3)C2=O)cc1 | 6.5 µM | 8.4 nM | 30 nM | 
N#Cc1ccc(Cn2cncc2CN(Cc2cccnc2)[C@H]2CCN(Cc3ccccc3)C2=O)cc1 | > 50 µM |  |  | 
N#Cc1ccc(Cn2cncc2CN[C@H]2CCN(c3cccnc3)C2=O)cc1 | > 20 µM | 85 nM | 240 nM | 
CCCN(Cc1cncn1Cc1ccc(C#N)cc1)[C@H]1CCN(Cc2ccccc2)C1=O |  | 59 nM | 36 nM | 
N#Cc1ccc(Cn2cncc2CN(CCc2ccccc2)[C@H]2CCN(Cc3ccccc3)C2=O)cc1 | 15 µM | 51 nM | 460 nM | 
N#Cc1ccc(Cn2cncc2CCN[C@H]2CCN(CCc3ccccc3)C2=O)cc1 | 2.8 µM | 240 nM |  | 
N#Cc1ccc(Cn2cncc2CCN[C@@H]2CCN(c3ccccc3)C2=O)cc1 | 16 µM | 120 nM |  | 

More lines, main results first:

IC50 [1] | IC50 [2] | IC50 [3] | SMILES | IC50 [4]
19 µM | 89 nM | 70 nM | N#Cc1ccc(Cn2cncc2CN[C@H]2CCN(C(=O)c3ccc(Cl)cc3)C2)cc1 | 
> 50 µM | 150 nM |  | COc1ncccc1C(=O)N1CC[C@H](NCc2cncn2Cc2ccc(C#N)cc2)C1 | 
> 50 µM | 980 nM |  | N#Cc1ccc(Cn2cncc2CN[C@H]2CCN(C(=O)c3cccnc3N)C2)cc1 | > 50 µM
19 µM | 65 nM |  | N#Cc1ccc(Cn2cncc2CN[C@H]2CCN(C(=O)c3ccccc3Cl)C2)cc1 | 
> 50 µM | 100 nM | 610 nM | Cc1ncccc1C(=O)N1CC[C@H](NCc2cncn2Cc2ccc(C#N)cc2)C1 | > 10 µM
41 µM | 200 nM |  | N#Cc1ccc(Cn2cncc2CN[C@@H]2CCN(c3ccccc3)C2=O)cc1 | 
> 50 µM | 2000 nM |  | N#Cc1ccc(Cn2cncc2CN[C@H]2CCN(C(=O)c3cccnc3)C2)cc1 | 
0.88 µM | 11 nM | 330 nM | N#Cc1ccc(Cn2cncc2CN[C@H]2CCN(C(=O)c3cccc4ccccc34)C2)cc1 | 
11 µM | 27 nM | 67 nM | N#Cc1ccc(Cn2cncc2CN[C@H]2CCN(C(=O)c3cccc(Cl)c3)C2)cc1 | 5.8 µM
41 µM | 43 nM | 49 nM | N#Cc1ccc(Cn2cncc2CN[C@H]2CCN(C(=O)c3cncc(Br)c3)C2)cc1 | 6 µM
28 µM |  |  | CSc1ncccc1C(=O)N1CC[C@H](NCc2cncn2Cc2ccc(C#N)cc2)C1 | 
42 µM | 1.5 nM | 14 nM | N#Cc1ccc(Cn2cncc2CN[C@H]2CCN(c3ccccc3Cl)C2=O)cc1 | 
> 50 µM | 6800 nM |  | N#Cc1ccc(Cn2cncc2CN[C@H]2CCN(C(=O)c3ccc[nH]c3=O)C2)cc1 | 
48 µM | 230 nM |  | N#Cc1ccc(Cn2cncc2CN[C@H]2CCN(CCc3ccccc3)C2=O)cc1 | 
> 50 µM | 2900 nM |  | N#Cc1ccc(Cn2cncc2CN[C@H]2CCN(C(=O)c3cccnc3S)C2)cc1 | 11 µM
~5.1 µM | 4.8 nM | 6.2 nM | CCSc1ncccc1C(=O)N1CC[C@H](NCc2cncn2Cc2ccc(C#N)cc2)C1 | 14 µM
24 µM | 110 nM |  | N#Cc1ccc(Cn2cncc2CN[C@H]2CCN(C(=O)c3ccccc3)C2)cc1 | 
40 µM |  |  | N#Cc1ccc(Cn2cncc2CN[C@H]2CCN(Cc3ccccc3)C2=O)cc1 | 7.2 µM
46 µM | 74 nM | 27 nM | N#Cc1ccc(Cn2cncc2CN[C@H]2CCN(c3ccccc3)C2=O)cc1 | 
46 µM |  |  | N#Cc1ccc(Cn2cncc2CN[C@@H]2CCN(Cc3ccccc3)C2=O)cc1 | 
31 µM | 250 nM |  | N#Cc1ccc(Cn2cncc2CN[C@@H]2CCN(CCc3ccccc3)C2=O)cc1 | 
